Reference: ChEMBL document CHEMBL1147379, “Antineoplastic agents, 256. Cell growth inhibitory isocarbostyrils from Hymenocallis” (1993)

Tests used:
Type in all cases: functional
CCRF-CEM = test: Growth inhibition of human CCRF-CEM cells
Summary of the method: (§1)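 NCI 60-human-tumour-cell-line primary in vitro screen. Each compound was tested eight separate times across three concentration ranges with upper limits of 10⁻⁴, 10⁻⁵ and 10⁻⁶ M. Each range used five 10-fold dilutions. GI₅₀, TGI and LC₅₀ were calculated from the concentration-response curves for each cell line, and averaged mean-graph values were constructed from them.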

HL-60 = test: Growth inhibition of human HL-60(TB) cells; summary of the method: as §1
K562 = test: Growth inhibition of human K562 cells; summary of the method: as §1
MOLT-4 = test: Growth inhibition of human MOLT4 cells; summary of the method: as §1
RPMI-8226 = test: Growth inhibition of human RPMI8226 cells; summary of the method: as §1
SR = test: Growth inhibition of human SR cells
Summary of the method: (§2)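 NCI 60-human-tumour-line in vitro primary screen. Each compound tested eight separate times over three concentration ranges (upper limits 10⁻⁴, 10⁻⁵ and 10⁻⁶ M), each range as five 10-fold dilutions. GI₅₀ (also TGI and LC₅₀) derived from the concentration-response curves, reported as averaged values per cell line (negative log₁₀).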

A549 = test: Growth inhibition of human A549 cells; summary of the method: as §1
EKVX = test: Growth inhibition of human EKVX cells; summary of the method: as §1
HOP-18 = test: Growth inhibition of human HOP18 cells; summary of the method: as §1
HOP-62 = test: Growth inhibition of human HOP62 cells; summary of the method: as §1
HOP-92 = test: Growth inhibition of human HOP92 cells; summary of the method: as §1
NCI-H226 = test: Growth inhibition of human NCI-H226 cells; summary of the method: as §1
NCI-H23 = test: Growth inhibition of human NCI-H23 cells; summary of the method: as §1
NCI-H322M = test: Growth inhibition of human NCI-H322M cells; summary of the method: as §1
NCI-H460 = test: Growth inhibition of human NCI-H460 cells; summary of the method: as §1
NCI-H522 = test: Growth inhibition of human NCI-H522 cells; summary of the method: as §1
[1] = Growth inhibition of human LXFL529 cells; summary of the method: as §1
DMS-114 = test: Growth inhibition of human DMS114 cells; summary of the method: as §1
DMS-273 = test: Growth inhibition of human DMS273 cells; summary of the method: as §1
COLO 205 = test: Growth inhibition of human COLO205 cells; summary of the method: as §1
DLD-1 = test: Growth inhibition of human DLD1 cells; summary of the method: as §1
HCC 2998 = test: Growth inhibition of human HCC2998 cells; summary of the method: as §1
HCT-116 = test: Growth inhibition of human HCT116 cells; summary of the method: as §1
HCT-15 = test: Growth inhibition of human HCT15 cells; summary of the method: as §1
HT-29 = test: Growth inhibition of human HT-29 cells; summary of the method: as §1
KM12 = test: Growth inhibition of human KM12 cells; summary of the method: as §1
KM-20L2 = test: Growth inhibition of human KM20L2 cells; summary of the method: as §1
SW-620 = test: Growth inhibition of human SW620 cells; summary of the method: as §2
SF-268 = test: Growth inhibition of human SF268 cells; summary of the method: as §1
SF-295 = test: Growth inhibition of human SF295 cells; summary of the method: as §1
[2] = read-out: pLC50 (the source's name) (converted)

O=C1N[C@H]2[C@H](O)[C@H](O)[C@@H](O)C[C@@H]2c2cc3c(cc21)OCO3
GI50 (CCRF-CEM): 34.7 nM | CC50 (CCRF-CEM; [2]): > 100000 nM | TGI (CCRF-CEM; read-out: pTGI (converted)): 525 nM | GI50 (HL-60): 32.4 nM | CC50 (HL-60; [2]): 30200 nM | TGI (HL-60; read-out: pTGI (converted)): 191 nM | GI50 (K562): 46.8 nM | CC50 (K562; [2]): > 100000 nM | TGI (K562; read-out: pTGI (converted)): 1100 nM | GI50 (MOLT-4): 44.7 nM | CC50 (MOLT-4; [2]): > 100000 nM | TGI (MOLT-4; read-out: pTGI (converted)): 1910 nM | GI50 (RPMI-8226): 95.5 nM | CC50 (RPMI-8226; [2]): > 100000 nM | TGI (RPMI-8226; read-out: pTGI (converted)): 776 nM | GI50 (SR): 52.5 nM | CC50 (SR; [2]): 56200 nM | TGI (SR; read-out: pTGI (converted)): 3240 nM | GI50 (A549): 100 nM | CC50 (A549; [2]): > 100000 nM | TGI (A549; read-out: pTGI (converted)): 1290 nM | GI50 (EKVX): 331 nM | CC50 (EKVX; [2]): 81300 nM | TGI (EKVX; read-out: pTGI (converted)): 3720 nM | GI50 (HOP-18): 158 nM | CC50 (HOP-18; [2]): 79400 nM | TGI (HOP-18; read-out: pTGI (converted)): 1700 nM | GI50 (HOP-62): 64.6 nM | CC50 (HOP-62; [2]): 10000 nM | TGI (HOP-62; read-out: pTGI (converted)): 501 nM | GI50 (HOP-92): 75.9 nM | CC50 (HOP-92; [2]): > 100000 nM | TGI (HOP-92; read-out: pTGI (converted)): 741 nM | GI50 (NCI-H226): 151 nM | CC50 (NCI-H226; [2]): 8710 nM | TGI (NCI-H226; read-out: pTGI (converted)): 759 nM | GI50 (NCI-H23): 53.7 nM | CC50 (NCI-H23; [2]): 6460 nM | TGI (NCI-H23; read-out: pTGI (converted)): 363 nM | GI50 (NCI-H322M): 70.8 nM | CC50 (NCI-H322M; [2]): 57500 nM | TGI (NCI-H322M; read-out: pTGI (converted)): 708 nM | GI50 (NCI-H460): 38.9 nM | CC50 (NCI-H460; [2]): 52500 nM | TGI (NCI-H460; read-out: pTGI (converted)): 813 nM | GI50 (NCI-H522): 37.1 nM | CC50 (NCI-H522; [2]): 3800 nM | TGI (NCI-H522; read-out: pTGI (converted)): 240 nM | GI50 ([1]; LXFL 529): 46.8 nM | CC50 ([1]; LXFL 529, read-out: pLC50 (the source's name) (converted)): 26900 nM | TGI ([1]; LXFL 529, read-out: pTGI (converted)): 708 nM | GI50 (DMS-114): 50.1 nM | CC50 (DMS-114; [2]): 14100 nM | TGI (DMS-114; read-out: pTGI (converted)): 513 nM | GI50 (DMS-273): 61.7 nM | CC50 (DMS-273; [2]): 12000 nM | TGI (DMS-273; read-out: pTGI (converted)): 603 nM | GI50 (COLO 205): 53.7 nM | CC50 (COLO 205; [2]): 457 nM | TGI (COLO 205; read-out: pTGI (converted)): 200 nM | GI50 (DLD-1): 43.6 nM | CC50 (DLD-1; [2]): > 100000 nM | TGI (DLD-1; read-out: pTGI (converted)): 832 nM | GI50 (HCC 2998): 77.6 nM | CC50 (HCC 2998; [2]): 15800 nM | TGI (HCC 2998; read-out: pTGI (converted)): 813 nM | GI50 (HCT-116): 33.1 nM | CC50 (HCT-116; [2]): 24000 nM | TGI (HCT-116; read-out: pTGI (converted)): 398 nM | GI50 (HCT-15): 85.1 nM | CC50 (HCT-15; [2]): 85100 nM | TGI (HCT-15; read-out: pTGI (converted)): 1200 nM | GI50 (HT-29): 61.7 nM | CC50 (HT-29; [2]): > 100000 nM | TGI (HT-29; read-out: pTGI (converted)): 813 nM | GI50 (KM12): 46.8 nM | CC50 (KM12; [2]): 24000 nM | TGI (KM12; read-out: pTGI (converted)): 912 nM | GI50 (KM-20L2): 51.3 nM | CC50 (KM-20L2; [2]): 66100 nM | TGI (KM-20L2; read-out: pTGI (converted)): 912 nM | GI50 (SW-620): 64.6 nM | CC50 (SW-620; [2]): > 100000 nM | TGI (SW-620; read-out: pTGI (converted)): 2400 nM | GI50 (SF-268): 70.8 nM | CC50 (SF-268; [2]): 63100 nM | TGI (SF-268; read-out: pTGI (converted)): 1510 nM | GI50 (SF-295): 141 nM | CC50 (SF-295; [2]): 41700 nM
